From ChEMBL document CHEMBL3351262, “Design and synthesis of new benzimidazole-carbazole conjugates for the stabilization of human telomeric DNA, telomerase inhibition, and their selective action on cancer cells” (J Med Chem, 2014) come the findings set out here.

Assay [1] is described as follows: Binding affinity to human Hum21 [5'-G3(T2AG3)3-3'] G-quadruplex DNA at 0.4 uM in 10 mM pH 7.4 Tris-Hcl buffer containing 0.1 mM EDTA and 0.1 mM NaCl by fluorescence spectroscopy.
Assay [2] is described as follows: Binding affinity to human Hum21 [5'-G3(T2AG3)3-3'] G-quadruplex DNA at 0.4 uM in 10 mM pH 7.4 Tris-Hcl buffer containing 0.1 mM EDTA and […] by fluorescence spectroscopy.
Assay [3] deals with Calf thymus DNA. The assay is described as follows: Binding affinity to calf thymus DNA at 0.4 uM in 10 mM pH 7.4 Tris-Hcl buffer containing 0.1 mM EDTA and 40 mM NaCl by fluorescence spectroscopy. The class given is nucleic-acid assay. The following applies: Bos taurus. In short, it runs like this: (§1)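 CT DNA was in the same Tris/EDTA buffer with 40 mM NaCl. 0.4 μM ligand was titrated with preformed DNA, incubated 10 min at 20 °C, and excited at 300 or 330 nm. Kd and binding stoichiometry n came from the emission titration.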

Assay [4] can be described thus: Displacement of thiazole orange from human Hum21 [5'-G3(T2AG3)3-3'] G-quadruplex DNA in presence of 10 mM pH 7.4 Tris-Hcl buffer containing 0.1 mM EDTA and […] by fluorescent intercalator displacement assay.
Assay [5] can be described thus: Displacement of thiazole orange from calf thymus double stranded DNA in presence of 10 mM pH 7.4 Tris-Hcl buffer containing 0.1 mM EDTA and […] by fluorescent intercalator displacement assay. More on the design: species or system Bos taurus.
A short description of assay [6]: Displacement of thiazole orange from telomeric duplex DNA (unknown origin) in presence of 10 mM pH 7.4 Tris-Hcl buffer containing 0.1 mM EDTA and […] by fluorescent intercalator displacement assay.
For assay [7], the species on record is Homo sapiens. The assay is described as follows: Binding affinity to human Hum21 [5'-G3(T2AG3)3-3'] G-quadruplex DNA in 10 mM pH 7.4 Tris-Hcl buffer containing 0.1 mM EDTA and […] by CD spectroscopy.
Assay [8] is filed under the species Homo sapiens. The assay is described as follows: Binding affinity to human Hum21 [5'-G3(T2AG3)3-3'] G-quadruplex DNA assessed as change in melting temperature in 10 mM pH 7.4 Tris-Hcl buffer containing 0.1 mM EDTA and 0.1 mM NaCl […] (reference value: 7 to 10 degC).
The species named for assay [9] is Homo sapiens. The assay is described as follows: Binding affinity to human Hum21 [5'-G3(T2AG3)3-3'] G-quadruplex DNA assessed as change in melting temperature in 10 mM pH 7.4 Tris-Hcl buffer containing 0.1 mM EDTA and […] measured after 12 hrs by UV-Vis absorption sperctrometry (reference value: 7 to 13 degC).
Assay [10] has as its system Calf thymus DNA. As to the kind of experiment: Binding affinity to calf thymus DNA in 10 mM pH 7.4 Tris-Hcl buffer containing 0.1 mM EDTA and 40 mM NaCl by fluorescence spectroscopy. The assay is classed as nucleic-acid assay, Bos taurus. In short, it runs like this:
as §1

Assay [11] is described as follows: Selectivity index, ratio of Kd for calf thymus DNA to Kd for human Hum21 [5'-G3(T2AG3)3-3'] G-quadruplex DNA. The method, boiled down:
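Selectivity is the ratio of fluorescence-titration Kd for CT DNA (Tris-HCl pH 7.4, 40 mM NaCl, 0.1 mM EDTA) to Kd for preformed Hum21 G4 DNA (Tris-HCl pH 7.4, 0.1 M NaCl/KCl, 0.1 mM EDTA).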

The target of assay [12] is T1, Telomerase reverse transcriptase (Homo sapiens, UniProt O14746). As to the kind of experiment: Inhibition of telomerase isolated form human A549 cells by TRAP-LIG assay.
T1 sequence (O14746 whole entry): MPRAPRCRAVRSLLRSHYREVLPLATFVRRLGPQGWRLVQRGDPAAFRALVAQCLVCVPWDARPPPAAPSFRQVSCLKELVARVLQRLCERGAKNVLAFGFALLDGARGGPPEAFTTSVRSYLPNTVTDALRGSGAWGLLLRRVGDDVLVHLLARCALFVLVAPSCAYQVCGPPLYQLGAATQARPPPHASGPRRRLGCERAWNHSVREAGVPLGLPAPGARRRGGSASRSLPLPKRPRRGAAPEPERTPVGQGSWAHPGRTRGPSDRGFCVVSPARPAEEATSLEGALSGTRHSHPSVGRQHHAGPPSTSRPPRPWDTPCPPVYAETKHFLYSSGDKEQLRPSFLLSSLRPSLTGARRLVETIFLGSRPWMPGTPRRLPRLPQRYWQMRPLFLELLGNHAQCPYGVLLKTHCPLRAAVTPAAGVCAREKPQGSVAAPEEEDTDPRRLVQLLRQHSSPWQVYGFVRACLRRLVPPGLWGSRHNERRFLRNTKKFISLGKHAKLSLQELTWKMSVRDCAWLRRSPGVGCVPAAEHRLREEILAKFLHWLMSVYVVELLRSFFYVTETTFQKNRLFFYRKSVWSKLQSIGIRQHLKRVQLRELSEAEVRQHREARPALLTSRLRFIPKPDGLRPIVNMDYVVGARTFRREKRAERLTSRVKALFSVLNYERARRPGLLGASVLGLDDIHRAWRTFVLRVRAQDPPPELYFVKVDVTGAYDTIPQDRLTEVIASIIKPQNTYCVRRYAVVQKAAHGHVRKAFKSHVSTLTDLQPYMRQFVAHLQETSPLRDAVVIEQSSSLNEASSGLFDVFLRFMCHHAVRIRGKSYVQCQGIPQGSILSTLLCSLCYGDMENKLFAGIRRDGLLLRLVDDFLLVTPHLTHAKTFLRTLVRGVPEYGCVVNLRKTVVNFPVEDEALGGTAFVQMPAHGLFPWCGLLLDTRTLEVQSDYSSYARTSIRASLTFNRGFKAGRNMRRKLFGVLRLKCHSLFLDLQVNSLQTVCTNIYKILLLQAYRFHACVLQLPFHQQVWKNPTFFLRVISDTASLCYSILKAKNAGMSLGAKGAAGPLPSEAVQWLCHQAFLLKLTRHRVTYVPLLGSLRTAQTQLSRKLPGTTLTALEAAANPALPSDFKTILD
The test system of a further assay is HeLa. The assay is described as follows: Cytotoxicity against human HeLa cells at 2 and 5 uM after 15 days by MTT assay.
Assay [13] concerns the target T1, Telomerase reverse transcriptase. The assay is described as follows: Total inhibition of telomerase isolated form human A549 cells by TRAP-LIG assay.
Another assay deals with HEK-293T. The assay is described as follows: Cytotoxicity against transformed HEK293T cells at 2 and 5 uM after 15 days by MTT assay. The following applies: Homo sapiens.
For assay [14], the system named is Calf thymus DNA. The assay is described as follows: Binding affinity to calf thymus DNA in 10 mM pH 7.4 Tris-Hcl buffer containing 0.1 mM EDTA and 40 mM NaCl by CD spectroscopy. The following applies: Bos taurus.
The nature of assay [15]: Binding affinity to human Hum21 [5'-G3(T2AG3)3-3'] G-quadruplex DNA at 5 uM in 10 mM pH 7.4 Tris-Hcl buffer containing 0.1 mM EDTA and 0.1 M KCl by UV-Vis absorption sperctrometry.
Assay [16] can be described thus: Binding affinity to human Hum21 [5'-G3(T2AG3)3-3'] G-quadruplex DNA at 5 uM in 10 mM pH 7.4 Tris-Hcl buffer containing 0.1 mM EDTA and 0.1 M NaCl by UV-Vis absorption sperctrometry.

pIC50, pKd: −log10 of the molar value. Activity calls are given as the source filed them. The calls are words filed in the database; no cut-off is given here.

For `CN1CCN(CCCCn2c3ccc(-c4nc5cc(-c6nc7cc(N8CCN(C)CC8)ccc7[nH]6)ccc5[nH]4)cc3c3cc(-c4nc5cc(-c6nc7cc(N8CCN(C)CC8)ccc7[nH]6)ccc5[nH]4)ccc32)CC1`, the negative logarithm of the Kd (pKd) in assay [1] was 6.74; in assay [2], 6.82; with Calf thymus DNA [10], 4.05; in assay [15], 6.64; in [16], 6.42. The result with Calf thymus DNA [3] was inactive. Besides, the DC50 was 1.36 µM in assay [4], “Not Active” in [5] and “Not Active” in assay [6]. For the same compound, the result in the assay listed under Homo sapiens [7] and in the assay on Calf thymus DNA [14] was Active. The ΔTm in the assay listed under Homo sapiens [8] and in the assay filed under Homo sapiens [9] was 10 °C in each case. The Ratio in assay [11] stood at 234. The compound further had a pIC50 in assay [12] of 5.74. For the same compound, the inhibition entry in the assay with HeLa and with HEK-293T was “Active” throughout. In assay [13], this compound came in with a concentration giving total telomerase inhibition of 3 µM.

With `CN1CCN(CCCCn2c3ccc(-c4nc5cc(N6CCOCC6)ccc5[nH]4)cc3c3cc(-c4nc5cc(N6CCOCC6)ccc5[nH]4)ccc32)CC1`, the pKd in assay [1] is 6.72; with Calf thymus DNA [10] it was 3.51; in [15] it was 6.48; in [16], 6.32. In addition, the outcome in the assay on Calf thymus DNA [3] and with Calf thymus DNA [14] was inactive. Further, the values for the DC50 in assay [4], in assay [5] and in assay [6] were 1.01 µM, “Not Active” and “Not Active”, respectively. Besides, the outcome in the assay filed under Homo sapiens [7] was Active. In addition, the figures for the thermal shift (ΔTm) in the assay filed under Homo sapiens [8] and in the assay listed under Homo sapiens [9] were 8 °C and 7 °C, respectively. For the same compound, in [11], the Ratio turned out to be 650. In addition, the negative logarithm of the IC50 (pIC50) in assay [12] was 5.80. Moreover, the inhibition entry in the assay with HeLa and in the assay on HEK-293T was “Active” each time. The same compound showed a concentration giving total telomerase inhibition in assay [13] of 3 µM.
